Molecules are shown by their SMILES. Active and inactive are the calls of the source. The rule behind the calls is not given here.

For 16 compounds, Efficacy, inhibition and Activity results are on record in ChEMBL document CHEMBL4043061, “Potent, Selective, Allosteric Inhibition of Human Plasmin by Sulfated Non-Saccharide Glycosaminoglycan Mimetics” (J Med Chem, 2017).

Assay [1] addresses Prothrombin (Homo sapiens) (UniProt P00734). The assay is described as follows: Inhibition of human thrombin by using chromogenic substrate spectrozyme TH preincubated for 5 mins followed by substrate addition by spectrophotometric method. Put shortly:
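Thrombin at 6 nM final, 25 °C, in 20 mM Tris-HCl pH 7.4 with 100 mM NaCl, 2.5 mM CaCl2, 0.1% PEG8000, 0.02% Tween80. Inhibitor (0–20 mM stock) or vehicle preincubated 5 min with enzyme. Spectrozyme TH added (1.0 mM stock). Residual activity read as initial rate of A405 increase and fitted to a sigmoidal dose–response curve.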

Assay [2] addresses Plasminogen (Homo sapiens) (UniProt P00747). The assay is described as follows: Allosteric inhibition of full length human plasmin by using chromogenic substrate spectrozyme PL preincubated for 5 mins followed by substrate addition by spectrophotometric method. Put shortly:
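Inhibitor added from 0–20 mM aqueous stocks, or vehicle. After 5 min, Spectrozyme PL added (1 mM stock). Residual activity taken from initial rate of A405 rise. Logistic fit gives IC50, efficacy and Hill slope.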

In assay [3] the target is Coagulation factor XI (Homo sapiens) (UniProt P03951). The assay is described as follows: Inhibition of human F11a by using chromogenic substrate S-2366 preincubated for 5 mins followed by substrate addition by spectrophotometric method. Put shortly:
(§1)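 Tris-HCl pH 7.4 buffer (100 mM NaCl, 2.5 mM CaCl2, 0.1% PEG8000, 0.02% Tween80) at 37 °C; factor IXa buffer also held 33% ethylene glycol. Final enzyme: factor Xa 1.09 nM, XIa 0.75 nM, XIIa 10 nM, IXa 250 nM, trypsin 0.145 µg/mL, chymotrypsin […]. Inhibitor from 0–20 mM stock, 5 min preincubation, then substrate. Initial A405 rate, sigmoidal dose–response fit.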

The species entered for the next assay is Homo sapiens. The assay is described as follows: Inhibition of human chymotrypsin using chromogenic substrate spectrozyme Cty preincubated for 5 mins followed by substrate addition by spectrophotometric method. Put shortly:
as §1

In assay [4] the target is Plasminogen (Homo sapiens) (UniProt P00747). Particulars: 200 uM.
For assay [5], the target named is Coagulation factor X (Homo sapiens) (UniProt P00742). The assay is described as follows: Inhibition of human F10a by using chromogenic substrate spectrozyme F10a preincubated for 5 mins followed by substrate addition by spectrophotometric method. Put shortly:
as §1

Assay [6] concerns the target Plasminogen (Homo sapiens) (UniProt P00747). The assay is described as follows: Binding affinity to human plasmin assessed as loss of intrinsic tryptophan fluorescence at 250 uM by spectrofluorometric method.

Sequence of Plasminogen (Homo sapiens) (P00747 97-580 limits assumed): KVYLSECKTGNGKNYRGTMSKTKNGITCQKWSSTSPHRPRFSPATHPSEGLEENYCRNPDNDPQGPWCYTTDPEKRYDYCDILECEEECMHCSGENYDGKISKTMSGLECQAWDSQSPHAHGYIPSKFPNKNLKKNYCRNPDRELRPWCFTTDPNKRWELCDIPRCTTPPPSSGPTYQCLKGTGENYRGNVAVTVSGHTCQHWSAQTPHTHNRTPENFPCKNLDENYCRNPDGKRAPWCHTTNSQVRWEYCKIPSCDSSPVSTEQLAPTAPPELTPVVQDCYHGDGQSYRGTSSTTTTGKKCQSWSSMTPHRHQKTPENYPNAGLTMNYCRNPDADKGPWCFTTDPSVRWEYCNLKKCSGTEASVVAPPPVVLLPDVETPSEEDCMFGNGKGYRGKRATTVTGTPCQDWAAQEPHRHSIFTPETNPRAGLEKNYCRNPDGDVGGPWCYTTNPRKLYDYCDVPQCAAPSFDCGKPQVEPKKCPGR
Sequence of Plasminogen (Homo sapiens) (P00747 581-810 limits assumed): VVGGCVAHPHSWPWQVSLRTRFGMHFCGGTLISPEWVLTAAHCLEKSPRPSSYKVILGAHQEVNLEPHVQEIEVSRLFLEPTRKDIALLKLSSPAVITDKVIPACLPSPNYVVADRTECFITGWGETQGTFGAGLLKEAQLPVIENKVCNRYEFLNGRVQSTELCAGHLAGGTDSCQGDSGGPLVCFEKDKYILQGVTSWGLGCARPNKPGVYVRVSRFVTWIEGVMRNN
Sequence of Coagulation factor XI (Homo sapiens) (P03951 19-387 limits assumed): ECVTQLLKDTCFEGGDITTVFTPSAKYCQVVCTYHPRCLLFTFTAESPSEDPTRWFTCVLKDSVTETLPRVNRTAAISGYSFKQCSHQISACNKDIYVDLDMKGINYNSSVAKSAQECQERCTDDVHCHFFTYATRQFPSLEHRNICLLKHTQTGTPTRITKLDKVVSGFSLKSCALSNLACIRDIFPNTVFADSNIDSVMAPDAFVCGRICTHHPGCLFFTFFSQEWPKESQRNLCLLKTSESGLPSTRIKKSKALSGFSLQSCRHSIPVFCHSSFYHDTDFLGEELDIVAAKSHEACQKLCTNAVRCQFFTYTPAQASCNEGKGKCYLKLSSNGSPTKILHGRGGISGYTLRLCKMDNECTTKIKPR
Sequence of Coagulation factor XI (Homo sapiens) (P03951 388-625 limits assumed): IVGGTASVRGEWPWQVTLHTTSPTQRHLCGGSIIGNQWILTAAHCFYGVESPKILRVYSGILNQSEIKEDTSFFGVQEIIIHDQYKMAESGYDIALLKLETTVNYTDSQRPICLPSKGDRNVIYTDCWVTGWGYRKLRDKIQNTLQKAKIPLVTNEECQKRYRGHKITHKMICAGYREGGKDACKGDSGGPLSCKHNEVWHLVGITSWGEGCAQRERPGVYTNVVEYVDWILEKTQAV
Sequence of Coagulation factor X (Homo sapiens) (P00742 41-179 limits assumed): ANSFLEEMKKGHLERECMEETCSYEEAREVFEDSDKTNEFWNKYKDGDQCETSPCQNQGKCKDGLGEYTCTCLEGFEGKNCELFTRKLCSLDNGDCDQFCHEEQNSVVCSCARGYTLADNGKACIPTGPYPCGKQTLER
Sequence of Coagulation factor X (Homo sapiens) (P00742 235-488 limits assumed): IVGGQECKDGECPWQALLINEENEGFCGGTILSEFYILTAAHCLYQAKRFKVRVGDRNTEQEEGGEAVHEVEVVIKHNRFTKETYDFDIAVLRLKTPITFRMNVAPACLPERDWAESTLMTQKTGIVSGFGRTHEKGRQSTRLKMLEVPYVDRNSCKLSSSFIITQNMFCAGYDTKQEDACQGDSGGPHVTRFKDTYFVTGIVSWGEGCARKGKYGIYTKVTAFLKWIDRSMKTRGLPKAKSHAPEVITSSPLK

`O=c1c(OS(=O)(=O)O)c(-c2ccc(OS(=O)(=O)O)c(OS(=O)(=O)O)c2)oc2cc(OS(=O)(=O)O)cc(OCc3ccc(COc4cc(OS(=O)(=O)O)cc5oc(-c6ccc(OS(=O)(=O)O)c(OS(=O)(=O)O)c6)c(OS(=O)(=O)O)c(=O)c45)cc3)c12`: the Efficacy was 77% in assay [1], 93 to 98% in assay [2], 93% in assay [3] and 92% in the assay filed under Homo sapiens. Besides, the inhibition result in assay [4] is “Active”. In turn, `O=c1c(OS(=O)(=O)O)c(-c2ccc(OS(=O)(=O)O)c(OS(=O)(=O)O)c2)oc2cc(OS(=O)(=O)O)cc(OCc3ccc(-c4ccc(COc5cc(OS(=O)(=O)O)cc6oc(-c7ccc(OS(=O)(=O)O)c(OS(=O)(=O)O)c7)c(OS(=O)(=O)O)c(=O)c56)cc4)cc3)c12` returned an Efficacy in assay [2] of 80%. As for `O=c1c(O)c(-c2ccc(O)c(O)c2)oc2cc(O)cc(OCc3ccc(COc4cc(O)cc5oc(-c6ccc(O)c(O)c6)c(O)c(=O)c45)cc3)c12`, the Efficacy in assay [1] is 91%; in assay [2], 111%; in assay [5], 104%; in assay [3] it was 109%. Consider `O=c1cc(-c2ccc(OS(=O)(=O)O)cc2)oc2cc(OS(=O)(=O)O)cc(OCc3cccc(COc4cc(OS(=O)(=O)O)cc5oc(-c6ccc(OS(=O)(=O)O)cc6)cc(=O)c45)n3)c12`, for which the Efficacy in assay [2] came out at 63%. Still for that read-out and setting: with `O=c1cc(-c2ccc(OS(=O)(=O)O)cc2)oc2cc(OS(=O)(=O)O)cc(OCc3ccc(-c4ccc(COc5cc(OS(=O)(=O)O)cc6oc(-c7ccc(OS(=O)(=O)O)cc7)cc(=O)c56)cc4)cc3)c12` the figure was 79%. Regarding `O=c1cc(-c2ccc(OS(=O)(=O)O)cc2)oc2cc(OS(=O)(=O)O)cc(OC/C=C/COc3cc(OS(=O)(=O)O)cc4oc(-c5ccc(OS(=O)(=O)O)cc5)cc(=O)c34)c12`, in assay [2], the Efficacy worked out at 90%. Also, the Activity in assay [6] was found to be 101%. In the same order, the values of `Cc1cc(COc2cc(OS(=O)(=O)O)cc3oc(-c4ccc(OS(=O)(=O)O)cc4)cc(=O)c23)c(C)cc1COc1cc(OS(=O)(=O)O)cc2oc(-c3ccc(OS(=O)(=O)O)cc3)cc(=O)c12` are 94% and 108%. In turn, `O=c1cc(-c2ccc(OS(=O)(=O)O)cc2)oc2cc(OS(=O)(=O)O)cc(OCc3ccc(COc4cc(OS(=O)(=O)O)cc5oc(-c6ccc(OS(=O)(=O)O)cc6)cc(=O)c45)cc3)c12` showed an Efficacy in assay [2] of 89%. Still for that read-out and setting: for `O=c1cc(-c2ccc(OS(=O)(=O)O)cc2)oc2cc(OS(=O)(=O)O)cc(OCc3ccc(COc4cc(OS(=O)(=O)O)cc5oc(-c6ccc(OS(=O)(=O)O)c(OS(=O)(=O)O)c6)c(OS(=O)(=O)O)c(=O)c45)cc3)c12` the value was 109%.

`O=c1cc(-c2ccc(OS(=O)(=O)O)cc2)oc2cc(OS(=O)(=O)O)cc(OCCCCOc3cc(OS(=O)(=O)O)cc4oc(-c5ccc(OS(=O)(=O)O)cc5)cc(=O)c34)c12` displayed an Efficacy in assay [2] of 90%. `Cc1cc(COc2cc(OS(=O)(=O)O)cc3oc(-c4ccc(OS(=O)(=O)O)c(OS(=O)(=O)O)c4)c(OS(=O)(=O)O)c(=O)c23)c(C)cc1COc1cc(OS(=O)(=O)O)cc2oc(-c3ccc(OS(=O)(=O)O)c(OS(=O)(=O)O)c3)c(OS(=O)(=O)O)c(=O)c12` yielded an Efficacy in assay [2] of 104%. For the same compound, the Activity in assay [6] is 90%.

Turning to `O=c1cc(-c2ccc(OS(=O)(=O)O)cc2)oc2cc(OS(=O)(=O)O)cc(OCc3cccc(COc4cc(OS(=O)(=O)O)cc5oc(-c6ccc(OS(=O)(=O)O)cc6)cc(=O)c45)c3)c12`, the Efficacy in assay [2] turned out to be 86%. The same measure, in the same setting: with `O=c1cc(-c2ccc(OS(=O)(=O)O)cc2)oc2cc(OS(=O)(=O)O)cc(OCCOc3cc(OS(=O)(=O)O)cc4oc(-c5ccc(OS(=O)(=O)O)cc5)cc(=O)c34)c12` the figure was 79%. Still for that read-out and setting: with `O=c1c(OS(=O)(=O)O)c(-c2ccc(OS(=O)(=O)O)c(OS(=O)(=O)O)c2)oc2cc(OS(=O)(=O)O)cc(OCc3cccc(COc4cc(OS(=O)(=O)O)cc5oc(-c6ccc(OS(=O)(=O)O)c(OS(=O)(=O)O)c6)c(OS(=O)(=O)O)c(=O)c45)n3)c12` the figure was 90%; with `O=c1c(OS(=O)(=O)O)c(-c2ccc(OS(=O)(=O)O)c(OS(=O)(=O)O)c2)oc2cc(OS(=O)(=O)O)cc(OCc3cccc(COc4cc(OS(=O)(=O)O)cc5oc(-c6ccc(OS(=O)(=O)O)c(OS(=O)(=O)O)c6)c(OS(=O)(=O)O)c(=O)c45)c3)c12`, 107%. In assay [2], `O=c1c(OS(=O)(=O)O)c(-c2ccc(OS(=O)(=O)O)c(OS(=O)(=O)O)c2)oc2cc(OS(=O)(=O)O)cc(OCCCCOc3cc(OS(=O)(=O)O)cc4oc(-c5ccc(OS(=O)(=O)O)c(OS(=O)(=O)O)c5)c(OS(=O)(=O)O)c(=O)c34)c12` had an Efficacy of 72%.
